From article PMC11193445 (International Journal of Nanomedicine, 2024)

Tested on: MDA-MB-231 cells
Test: Dox intracellular localization by confocal microscopy
Assay type: cell-based, human
Details: free Dox 7.5 µM, NF-Dox 50 µM (7.5 µM of Dox), 1 h, 37 °C
Summary of the method: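 MDA-MB-231 cells were seeded on coverslips at 5×10^4 cells/well and grown 24 h. They were exposed 1 h at 37 °C, washed twice in PBS, fixed 10 min in ice-cold 4% PFA, and mounted in DAPI-containing antifade. Intrinsic Dox fluorescence (RFP channel) and DAPI nuclei were imaged with a 63× oil objective. Images represent three separate experiments.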

## COc1cccc2c1C(=O)c1c(O)c3c(c(O)c1C2=O)C[C@@](O)(C(=O)CO)C[C@@H]3O[C@H]1C[C@H](N)[C@H](O)[C@H](C)O1 [Dox, Doxorubicin]
  Dox cellular uptake and localization (confocal, red fluorescence): not significant
